Results taken from ChEMBL document CHEMBL1158568, “In silico directed chemical probing of the adenosine receptor family” (Bioorg Med Chem, 2010).

Tests used:
[1] = target: T1, Adenosine receptor A1 (Homo sapiens) (UniProt P30542); assay: Displacement of [3H]DPCPX from human adenosine A1 receptor expressed in CHO cells at 10 uM after 60 mins by beta scintillation counting; type: cell-based
T1 sequence (whole entry): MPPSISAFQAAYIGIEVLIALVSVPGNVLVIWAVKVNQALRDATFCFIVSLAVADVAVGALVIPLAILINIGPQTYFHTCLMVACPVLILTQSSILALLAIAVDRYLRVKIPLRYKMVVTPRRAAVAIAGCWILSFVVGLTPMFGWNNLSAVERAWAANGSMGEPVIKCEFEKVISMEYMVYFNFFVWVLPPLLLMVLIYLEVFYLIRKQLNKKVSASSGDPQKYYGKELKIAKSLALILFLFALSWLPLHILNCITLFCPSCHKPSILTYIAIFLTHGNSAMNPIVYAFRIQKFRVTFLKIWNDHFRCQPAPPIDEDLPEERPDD
Summary of the method: (§1)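 Membranes of CHO-A1 cells (15 lg protein) in 20 mM Hepes, 100 mM NaCl, 10 mM MgCl2, 2 units/ml adenosine deaminase, pH 7.4, with 2 nM [3H]DPCPX; 60 min at 25 °C, duplicates. Non-specific binding with 10 µM (R)-PIA. Filtration, scintillation counting. Single point at 10 µM or six concentrations 10 nM–100 µM; Ki by Cheng–Prusoff.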

Adenosine receptor A2a [2] = target: T2, Adenosine receptor A2a (Homo sapiens, UniProt P29274); assay: Displacement of [3H]ZM241385 from human adenosine A2A receptor expressed in human HeLa cells at 10 uM after 30 mins by beta scintillation counting; type: cell-based
Summary of the method: (§2)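 Membranes from HeLa-A2A cells, 10 lg protein, in 50 mM Tris–HCl, 1 mM EDTA, 10 mM MgCl2, 2 UI/mL adenosine deaminase, pH 7.4; 3 nM [3H]ZM241385, 30 min at 25 °C, duplicates. 50 µM NECA defined non-specific binding. Single 10 µM point or six concentrations 10 nM–100 µM; Ki by Cheng–Prusoff.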

[3] = target: T3, Adenosine receptor A3 (Homo sapiens) (UniProt P0DMS8); assay: Displacement of [3H]NECA from human adenosine A3 receptor expressed in human HeLa cells at 10 uM after 180 mins by beta scintillation counting; type: cell-based
T3 sequence (whole entry): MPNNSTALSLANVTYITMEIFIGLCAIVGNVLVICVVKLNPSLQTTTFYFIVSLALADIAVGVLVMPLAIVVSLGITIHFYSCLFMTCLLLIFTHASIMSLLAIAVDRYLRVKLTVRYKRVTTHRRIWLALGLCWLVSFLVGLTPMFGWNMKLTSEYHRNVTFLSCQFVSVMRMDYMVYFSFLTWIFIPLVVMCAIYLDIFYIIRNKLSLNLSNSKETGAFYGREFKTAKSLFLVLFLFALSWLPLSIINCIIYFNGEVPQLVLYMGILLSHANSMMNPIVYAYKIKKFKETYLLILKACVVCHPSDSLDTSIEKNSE
Summary of the method: (§3)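 HeLa-A3 membranes (90 lg protein) in 50 mM Tris–HCl, 1 mM EDTA, 5 mM MgCl2, 2 UI/mL adenosine deaminase, pH 7.4; 30 nM [3H]NECA, 180 min at 25 °C, triplicates, GF/B filtration. Non-specific with 100 µM (R)-PIA. Tested at 10 µM or six concentrations 10 nM–100 µM; Ki by Cheng–Prusoff.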

[4] = target: T4, Adenosine receptor A2b (Homo sapiens) (UniProt P29275); assay: Displacement of [3H]DPCPX from human adenosine A2B receptor expressed in HEK293 cells at 10 uM after 30 mins by beta scintillation counting; type: cell-based
T4 sequence (whole entry): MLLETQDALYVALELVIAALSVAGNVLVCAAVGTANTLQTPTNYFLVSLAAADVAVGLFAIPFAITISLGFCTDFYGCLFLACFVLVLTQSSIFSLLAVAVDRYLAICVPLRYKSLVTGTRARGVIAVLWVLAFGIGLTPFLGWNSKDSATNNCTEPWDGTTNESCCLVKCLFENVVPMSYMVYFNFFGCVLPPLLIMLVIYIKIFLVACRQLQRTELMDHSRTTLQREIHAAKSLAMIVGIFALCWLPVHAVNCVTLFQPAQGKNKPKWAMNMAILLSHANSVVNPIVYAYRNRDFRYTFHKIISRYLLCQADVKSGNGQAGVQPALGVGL

[5] = target: 5-hydroxytryptamine receptor 7 (Homo sapiens) (UniProt P34969); assay: Displacement of [3H]SB269970 from human 5HT7 receptor expressed in HEK293 cells at 10 uM after 60 mins by beta scintillation counting; type: cell-based
Summary of the method: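 HEK-293-5-HT7 membranes (5 lg protein) in 50 mM Tris–HCl, 4 mM CaCl2, 1 mM ascorbic acid, 0.1 mM pargyline, pH 7.4; 2 nM [3H]SB269970, compound at 10 µM, 60 min at 37 °C, duplicates. Non-specific defined with 25 µM clozapine.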

Adenosine receptor A3 [6] = target: T5, Adenosine receptor A3 (Homo sapiens, UniProt P0DMS8); assay: Displacement of [3H]NECA from human adenosine A3 receptor expressed in human HeLa cells after 180 mins by beta scintillation counting; type: cell-based; summary of the method: as §3
T5 sequence (P0DMS8 whole entry): T3 sequence (whole entry)

Adenosine receptor A3 [7] = target: T5, Adenosine receptor A3; assay: Antagonist activity at human adenosine A3 receptor expressed in forskolin-stimulated CHO cells assessed as inhibition of […]-induced decrease in cAMP level pre-incubated for 15 mins by enzyme immunoassay; type: functional, cell-based
Summary of the method: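 Using CHO-A3 cells (20,000/well, DMEM F-12, 10% FCS), test compound plus 30 µM rolipram pre-incubated 15 min at 37 °C; 1 µM NECA added 15 min, then 10 µM forskolin 3 min. cAMP by enzyme immunoassay at 450 nm; pKB by Leff–Dougall equation.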

[8] = target: Histamine H1 receptor (Homo sapiens) (UniProt P35367); assay: Displacement of [3H]pyrilamine from human histamine H1 receptor expressed in CHO cells at 10 uM after 60 mins by beta scintillation counting; type: cell-based
Summary of the method: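 CHO-H1 membranes (1 lg protein) in 50 mM Tris–HCl pH 7.4 with 2 nM [3H]pyrilamine and compound at 10 µM; 60 min at 27 °C, duplicates. 10 µM triprolidine for non-specific binding; GF/C filtration, scintillation counting.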

[9] = target: T6, Alpha-2A adrenergic receptor (Homo sapiens) (UniProt P08913); assay: Displacement of [3H]MK912 from human adrenergic alpha2A receptor expressed in CHO cells at 10 uM after 30 mins by beta scintillation counting; type: cell-based
T6 sequence (whole entry): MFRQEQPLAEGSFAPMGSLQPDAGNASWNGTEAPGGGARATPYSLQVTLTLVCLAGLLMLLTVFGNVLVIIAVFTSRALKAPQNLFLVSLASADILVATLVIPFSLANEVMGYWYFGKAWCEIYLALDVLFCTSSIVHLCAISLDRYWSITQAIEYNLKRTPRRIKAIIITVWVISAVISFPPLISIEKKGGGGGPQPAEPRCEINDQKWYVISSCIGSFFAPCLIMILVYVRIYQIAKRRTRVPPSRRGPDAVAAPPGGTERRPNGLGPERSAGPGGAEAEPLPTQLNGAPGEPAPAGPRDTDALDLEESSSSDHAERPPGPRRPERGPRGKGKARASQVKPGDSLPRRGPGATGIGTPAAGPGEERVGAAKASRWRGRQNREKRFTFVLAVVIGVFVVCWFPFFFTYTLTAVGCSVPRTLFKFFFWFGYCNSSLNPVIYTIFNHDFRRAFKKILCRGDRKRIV
Summary of the method: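 CHO-a2A membranes (25 lg protein) in 25 mM Na2PO4, pH 7.4, with 0.37 nM [3H]MK-912 and compound at 10 µM; 30 min at 25 °C, duplicates. Non-specific binding with 100 µM norepinephrine; filtration and scintillation counting.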

Adenosine receptor A2a [10] = target: T2, Adenosine receptor A2a; assay: Displacement of [3H]ZM241385 from human adenosine A2A receptor expressed in human HeLa cells after 30 mins by beta scintillation counting; type: cell-based; summary of the method: as §2
Adenosine receptor A2a [11] = target: T2, Adenosine receptor A2a; assay: Antagonist activity at human adenosine A2A receptor expressed in CHO cells assessed as inhibition of […]-induced cAMP accumulation pre-incubated for 15 mins by enzyme immunoassay; type: functional, cell-based
Summary of the method: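 CHO-A2A cells, 10,000/well, in DMEM F-12 with 10% FCS; pre-incubated 15 min at 37 °C with 30 µM rolipram and test compound, then stimulated with 1 µM NECA for 15 min. cAMP measured by enzyme immunoassay at 450 nm; antagonist pKB derived from IC50 via Leff–Dougall equation.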

Adenosine receptor A2b [12] = target: T7, Adenosine receptor A2b (Homo sapiens, UniProt P29275); assay: Antagonist activity at human adenosine A2B receptor expressed in HEK293 cells assessed as inhibition of […]-induced cAMP accumulation pre-incubated for 15 mins by enzyme immunoassay; type: functional, cell-based
T7 sequence (P29275 whole entry): T4 sequence (whole entry)
Summary of the method: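 HEK-293 A2B cells seeded 10,000/well in EMEM F-12 with 10% FCS; 15 min pre-incubation at 37 °C with 30 µM rolipram and test compound, followed by 10 µM NECA for 15 min. Enzyme-immunoassay readout of intracellular cAMP at 450 nm; pKB by Leff–Dougall equation.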

Adenosine receptor A2b [13] = target: T7, Adenosine receptor A2b; assay: Displacement of [3H]DPCPX from human adenosine A2B receptor expressed in HEK293 cells after 30 mins by beta scintillation counting; type: cell-based
Adenosine receptor A1 [14] = target: T8, Adenosine receptor A1 (Homo sapiens, UniProt P30542); assay: Antagonist activity at human adenosine A1 receptor expressed in forskolin-stimulated CHO cells assessed as inhibition of […]-induced decrease in cAMP level pre-incubated for 15 mins by enzyme immunoassay; type: functional, cell-based
T8 sequence (P30542 whole entry): T1 sequence (whole entry)
Summary of the method: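 CHO-A1 cells, 20,000/well, grown in EMEM F-12 with 10% FCS; washed, pre-incubated 15 min at 37 °C with 20 µM rolipram plus test compound, then 0.1 µM NECA 15 min and 3 µM forskolin 3 min. Intracellular cAMP read by enzyme immunoassay at 450 nm; pKB from IC50 by Leff–Dougall equation.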

Adenosine receptor A1 [15] = target: T8, Adenosine receptor A1; assay: Displacement of [3H]DPCPX from human adenosine A1 receptor expressed in CHO cells after 60 mins by beta scintillation counting; type: cell-based; summary of the method: as §1

T2 sequence (P29274 whole entry): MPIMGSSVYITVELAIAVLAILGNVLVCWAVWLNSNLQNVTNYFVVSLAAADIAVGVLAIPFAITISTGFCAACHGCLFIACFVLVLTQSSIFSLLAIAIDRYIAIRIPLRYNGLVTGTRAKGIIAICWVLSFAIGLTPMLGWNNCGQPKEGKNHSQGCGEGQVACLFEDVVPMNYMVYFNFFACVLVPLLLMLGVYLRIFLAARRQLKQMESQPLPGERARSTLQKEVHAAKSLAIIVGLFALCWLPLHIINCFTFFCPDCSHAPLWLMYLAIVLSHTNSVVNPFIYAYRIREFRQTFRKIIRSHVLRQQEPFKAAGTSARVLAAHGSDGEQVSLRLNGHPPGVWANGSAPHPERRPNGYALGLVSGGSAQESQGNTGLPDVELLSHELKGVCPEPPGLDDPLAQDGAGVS
5-hydroxytryptamine receptor 7 (Homo sapiens), sequence (P34969 whole entry): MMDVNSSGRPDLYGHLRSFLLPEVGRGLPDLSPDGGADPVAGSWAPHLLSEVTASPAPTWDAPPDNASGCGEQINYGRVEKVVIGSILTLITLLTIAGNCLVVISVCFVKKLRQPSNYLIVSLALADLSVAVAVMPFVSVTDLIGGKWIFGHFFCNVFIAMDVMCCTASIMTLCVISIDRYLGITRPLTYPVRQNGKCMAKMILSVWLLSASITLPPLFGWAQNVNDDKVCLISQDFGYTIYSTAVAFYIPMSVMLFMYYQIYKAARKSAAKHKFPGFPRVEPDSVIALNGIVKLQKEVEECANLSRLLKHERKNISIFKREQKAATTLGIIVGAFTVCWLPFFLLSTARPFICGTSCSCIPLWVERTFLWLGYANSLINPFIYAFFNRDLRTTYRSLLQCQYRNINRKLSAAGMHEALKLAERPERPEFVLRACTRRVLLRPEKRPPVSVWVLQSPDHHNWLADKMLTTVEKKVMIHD
Histamine H1 receptor (Homo sapiens), sequence (P35367 whole entry): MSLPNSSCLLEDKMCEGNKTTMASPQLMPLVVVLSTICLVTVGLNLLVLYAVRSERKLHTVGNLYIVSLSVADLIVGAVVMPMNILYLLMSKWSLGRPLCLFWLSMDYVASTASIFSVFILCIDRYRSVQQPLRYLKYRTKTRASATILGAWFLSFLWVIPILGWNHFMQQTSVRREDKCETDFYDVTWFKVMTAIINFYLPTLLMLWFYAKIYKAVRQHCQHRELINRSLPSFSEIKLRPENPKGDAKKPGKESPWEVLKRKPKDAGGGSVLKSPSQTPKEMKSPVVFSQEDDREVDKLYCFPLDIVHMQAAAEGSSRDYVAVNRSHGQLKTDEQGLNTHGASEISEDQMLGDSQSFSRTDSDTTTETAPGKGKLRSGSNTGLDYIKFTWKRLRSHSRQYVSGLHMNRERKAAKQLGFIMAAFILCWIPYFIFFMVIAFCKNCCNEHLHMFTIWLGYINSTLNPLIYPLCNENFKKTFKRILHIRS

inhibition [1] [%] | inhibition (Adenosine receptor A2a [2]) [%] | inhibition [3] [%] | inhibition [4] [%] | SMILES | other results
6.8 | 14.3 | 1.9 | 4.3 | Cc1ccc(-n2cnc3c(N4CCSCC4)nc(-c4ccc(C#N)cc4)nc32)cc1 | –
9.8 | 15.2 | 1.9 | 2 | CCO/C=N/c1c(C#N)ncn1Cc1ccccc1 | –
37.5 | 20 | 71.1 | 2.6 | Cc1ccc(-c2ncc3[nH]c(=O)n(Cc4ccccc4)c3n2)cc1 | Activity [5]: 1%; Ki (Adenosine receptor A3 [6]): 0.316 µM; pKb (Adenosine receptor A3 [7]): 6.3; Activity [8]: 17%; Activity [9]: 18%
79 | 63 | – | – | Cc1cc(NC(=O)C2=C3N=C(c4cccs4)C=C(C(F)(F)F)N3NC2)no1 | –
8 | 13.3 | – | – | CN1N=C(C(=O)Nc2ccc(Cl)cn2)C2COc3ccccc3C21 (stereo not given) | –
38.9 | 68.9 | – | 19 | Cc1ccc(-c2nc(C(=O)Nc3ccccn3)c3n2CCCCC3)cc1 | Activity [5]: 18%; Ki (Adenosine receptor A2a [10]): 2.51 µM; Ki (Adenosine receptor A3 [6]): 3.16 µM; pKb (Adenosine receptor A2a [11]): 5.1; Activity [8]: 39%; Activity [9]: 12%
7.6 | 6.1 | 3 | 6.8 | Cc1ccc(-n2cnc3c(N4CCOCC4)nc(-c4ccc(C#N)cc4)nc32)cc1 | –
11.1 | 22.9 | 10.9 | 9.5 | NC(=O)c1nc(-c2ccccc2O)nc2c1ncn2Cc1ccccc1 | –
38.5 | 6.7 | – | – | O=C(/N=C1\c2ccccc2CN1c1ncccn1)Nc1ccccc1 | –
26.8 | 15.2 | 26.1 | 55.4 | N=C1c2c(C(N)=O)nc(-c3ccccc3O)n2CN1c1ccc(O)cc1 | Activity [5]: 11%; Activity [8]: 17%; pKb (Adenosine receptor A2b [12]): 5.7; Activity [9]: 28%; Ki (Adenosine receptor A2b [13]): 1.58 µM
87.3 | 10.9 | 39 | 5 | C=CCOc1cccc(-c2nc(O)c3c4ccccc4c(=O)n(CC)n23)c1 | Activity [5]: 20%; Activity [8]: 42%; pKb (Adenosine receptor A1 [14]): 6.8; Activity [9]: 14%; Ki (Adenosine receptor A1 [15]): 0.0158 µM
51.9 | 59.6 | – | – | COc1cn(-c2ccccc2)nc1C(=O)Nc1ccc(C)cn1 | –
1.2 | 9.8 | 28 | 9.9 | CCO/C(C)=N/c1c(C#N)ncn1Cc1ccccc1 | –
60.7 | 70.5 | – | – | O=C(Nc1ccco1)c1nc2nc(-c3cccs3)cc(C(F)(F)F)c2s1 | –
18.8 | 5 | 31.8 | 3 | COc1ccc(-c2nc(N3CCOCC3)c3ncn(-c4ccc(F)cc4)c3n2)cc1 | –
0.8 | 0.4 | 15.1 | 6.9 | N#Cc1ccc(-c2nc(N3CCCCC3)c3ncn(-c4ccc(F)cc4)c3n2)cc1 | –
18.8 | 8.1 | – | – | OC1=NCC2C(C=NN2Cc2ccccc2)C(c2ccc(Br)cc2)S1 (stereo not given) | –
25.5 | 4.5 | 23.1 | 0.5 | NC(=O)c1nc(-c2cccc(O)c2)nc2c1ncn2-c1ccccc1 | –
